Assay outcomes from PubChem.
TCR CD3 inh – human TCR-CD3 binding inhibition; TAMRA-labeled TCR probe fluorescence, biochemical; inhibition, % at 9.4 µM; actives 0.37% (n = 360,000); in the data active means inhibition above about 19%;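 further: recombinant mutant TCR 2C K166C tagged with TAMRA read by polarization; 0% = receptor in buffer alone and 100% = receptor with positive control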
rCAG RNA binder – molecules binding r(CAG) RNA repeats. r(CAG) RNA repeat, TO-PRO-1 dye displacement fluorescence. inhibition, % at 3 µM. actives 1.3% (n = 370,000). AID 651821;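 active means inhibition above the plate cutoff, the mean of all test compounds on that plate plus 3 SD, cut at about 35% in these data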;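 further: 0% = DMSO alone and 100% = 100 µM mitoxantrone as full dye displacement; higher means more dye released from RNA so lower well fluorescence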
SIAE inh – blocks human sialic acid acetylesterase | SIAE FP-Rh probe binding, fluorescence polarization | inhibition, % at 9.66 µM | actives 0.69% (n = 370,000);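 active means inhibition above a cutoff: mean of compounds within the control limits plus 3 SD of those, cut at about 17% in these data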;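 further: 0% = plate median of compound wells and 100% = probe without SIAE protein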
Target sequence (Q9HAT2 whole entry, looked up): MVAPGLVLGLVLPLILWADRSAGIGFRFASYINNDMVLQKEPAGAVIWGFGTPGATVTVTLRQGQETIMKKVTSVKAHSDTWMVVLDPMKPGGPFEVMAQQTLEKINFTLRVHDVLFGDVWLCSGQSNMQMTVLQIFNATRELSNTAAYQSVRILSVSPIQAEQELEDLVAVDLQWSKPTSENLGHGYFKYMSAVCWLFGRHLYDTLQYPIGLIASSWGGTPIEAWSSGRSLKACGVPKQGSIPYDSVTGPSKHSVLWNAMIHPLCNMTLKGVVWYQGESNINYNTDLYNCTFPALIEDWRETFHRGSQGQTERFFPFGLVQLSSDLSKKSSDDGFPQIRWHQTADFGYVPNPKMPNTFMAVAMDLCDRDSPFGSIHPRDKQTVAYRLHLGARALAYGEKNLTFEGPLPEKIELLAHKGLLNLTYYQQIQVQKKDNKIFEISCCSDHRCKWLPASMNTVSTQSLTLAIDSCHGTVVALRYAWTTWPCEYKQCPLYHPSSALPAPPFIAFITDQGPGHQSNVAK
mABHD4 FP – inhibitors of mouse ABHD4; Q8VD66; purified mABHD4, FP-Rh probe fluorescence polarization; inhibition, % at 8.92 µM; actives 0.54% (n = 370,000);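 active means inhibition exceeding the mean over every tested compound plus 3 SD, cut at about 30% in these data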;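 further: 0% = plate median of compound wells and 100% = S159A mutant with DMSO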
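Test system: mABHD4 protein | Buffer or medium: HEPES pH 7.0 buffer, 150 mM NaCl, 0.01% Pluronic F-127 | Probe or stimulus: FP-Rh fluorescent activity-based probe, added after compound pre-incubation | Timing: Pre-incubation 45 min, probe exposure 60 min, at 25 °C | Technique: Fluorescence polarization, excitation 525 nm, emission 598 nm, BODIPY TMR filters | Repeats: Single well per compound (singlicate)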
HTRA1 inhibitor – blocks human HTRA1 serine peptidase | Q92743 | recombinant HTRA1, FP-rhodamine activity-based probe, fluorescence polarization | inhibition, % at 5.96 µM | actives 0.5% (n = 340,000) | AID 504803; in the data active means inhibition above about 36%;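 further: 0% = enzyme with DMSO and 100% = wells lacking enzyme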
rCAG bind conf – r(CAG) RNA repeat binding, confirmation; inhibition, % at 3 µM; AID 652065; actives 70% (n = 4,300); shares compounds with rCAG RNA binder; TO-PRO-1 dye displacement fluorescence;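 active means inhibition above a per-plate cutoff, the mean inhibition of sample wells plus 3 SD, cut at about 35% in these data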;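 further: loss of TO-PRO-1 fluorescence as compound displaces dye from 1x1 AA loop RNA; 0% = DMSO only wells and 100% = 100 µM mitoxantrone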
DNA CAG counter – disrupts DNA CAG TO-PRO-1 complex, flagging rCAG hits; AID 652068; d(CAG) DNA oligo TO-PRO-1 dye displacement, fluorescence; shares compounds with rCAG RNA binder; actives 94% (n = 4,300); inhibition, % at 3 µM;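 active means inhibition above its plate's cutoff, the mean test-well inhibition plus 3 SD, cut at about 4.8% in these data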;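 further: 0% = DNA dye mix with DMSO and 100% = 100 µM mitoxantrone; hits displace the dye from DNA and so lower well fluorescence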
Starred values were filed as active, the others as inactive; . = no result shown. The list is not random: actives were taken first. Their share in the collection is about 2.5%.

SMILES	TCR CD3 inh	rCAG RNA binder	SIAE inh	mABHD4 FP	HTRA1 inhibitor	rCAG bind conf	DNA CAG counter
O=C(O)c1cnn(-c2nc(-c3ccc(Cl)c(Cl)c3)cs2)c1C(F)(F)F	1	64*	-14	-50	-60	44*	9.5*
CN(C)c1ccc(/C=N/NC(=O)c2cc(-c3ccc4c(c3)OCO4)n[nH]2)cc1	1	9	2	-4	1	.	.
Cc1ccc(NC(=S)N(Cc2ccco2)C2CCN(C(C)C)CC2)cc1	5	37*	13	-4	-5	0	1
CCCSc1nc(C)c(-c2csc(C(C#N)=C3CCCC3)n2)cc1C#N	-3	44*	-7	10	-5	38*	25*
COc1cc(/C=C2\SC(=S)N(C(Cc3ccccc3)C(=O)O)C2=O)ccc1O (stereo unspecified)	-89	45*	-153	-211	-166	34	7.9*
COc1ccc(NS(=O)(=O)c2ccc(NS(=O)(=O)c3ccc(SC)cc3)cc2)c(OC)c1	3	38*	-5	7	-14	43*	13*
O=C(COC(=O)c1cc(-c2ccco2)nc2ccccc12)NCc1ccccc1	-1	38*	-2	-2	-15	10	4
COc1ccc(NC(=S)N2CCN(c3ccccc3)CC2)c(OC)c1	-4	-3	0	-5	5	.	.
CC1CCCN(S(=O)(=O)c2ccc(C(=O)Nc3nnc(-c4ccco4)o3)cc2)C1 (stereo unspecified)	-3	41*	10	-4	8	38*	13*
Cc1ccccc1-n1c(SCC(=O)O)nc2sc3c(c2c1=O)CCCC3	2	10	4	-12	5	.	.
O=C(Nc1cc(Cl)ccc1O)c1cc(-c2ccco2)on1	1	46*	-15	-35	-10	18	12*
O=C(NC(Cc1ccccc1)C(=O)O)/C(=C/c1cccc([N+](=O)[O-])c1)NC(=O)c1cccc(Br)c1 (stereo unspecified)	-2	48*	0	-14	-4	51*	16*
CN(C)/C=C/C(=O)c1ccc([N+](=O)[O-])c(CS(=O)(=O)c2ccccc2)c1	-1	35*	6	-1	-8	4	3
CCN(c1ccc(OC)cc1)S(=O)(=O)c1nnc(NC(=O)COc2ccccc2)s1	5	66*	-11	-4	0	54*	19*
O=C(NCCc1cn2ccccc2n1)c1cc(COc2c(F)cccc2F)on1	5	-6	-1	-5	-5	.	.
COc1ccc(Cc2nnc(NS(=O)(=O)c3ccc(NC(C)=O)cc3)s2)cc1	-4	14	-2	2	-8	.	.
Cc1cc(N/C=C/C(=O)c2cccc3ccccc23)no1	-4	2	-1	4	-15	.	.
COc1ccc(-c2nnc(SCC(=O)N3CCCC3)o2)c(OC)c1	-4	0	5	-16	4	.	.
CCOC(=O)C1=C(C)N=c2sc(=Cc3cc(Cl)c(OCC(=O)O)c(OC)c3)c(=O)n2C1c1ccccc1Cl (stereo unspecified)	-21	22	-27	3	.	.	.
O=C(C1=COCCO1)N1CCN(S(=O)(=O)c2cccc(Cl)c2Cl)CC1	-4	2	0	-4	2	.	.
Cc1cc(C(=O)N2CCCC(Nc3ccc(C)c(C)c3)C2)nc(C)n1 (stereo unspecified)	9	2	5	5	1	.	.
CC(C)(C)OC(=O)NCC(=O)NCC(=O)OCc1ccccc1	5	-3	-2	0	1	.	.
O=C(CN(Cc1ccccc1)S(=O)(=O)c1ccc(Br)cc1)N/N=C/c1ccccc1C(=O)O	5	51*	-5	-2	-5	57*	15*
O=C(Nc1cccc(C(=O)O)c1)/C(=C/c1cccc([N+](=O)[O-])c1)NC(=O)c1cccc(Br)c1	6	47*	-3	4	-2	22	4.8*
O=C(Nc1cccc(C(F)(F)F)c1)C(Sc1n[nH]c(=O)[nH]c1=O)c1ccccc1 (stereo unspecified)	-4	39*	-14	-13	-118	38*	12*
SMILES	TCR CD3 inh	rCAG RNA binder	SIAE inh	mABHD4 FP	HTRA1 inhibitor	rCAG bind conf	DNA CAG counter
CCCn1nnc(NC(=O)/C=C/c2ccco2)n1	12	2	3	-1	2	.	.
O=C(O)c1cc(S(=O)(=O)N2CCN(S(=O)(=O)c3ccc4ccccc4c3)CC2)ccc1Br	-8	53*	-5	15	0	43*	15*
CC1=C(C(=O)OCC2CCCCC2)C(c2ccccc2F)NC(=O)N1 (stereo unspecified)	4	1	3	-3	.	.	.
COc1ccc(NC(=O)Nc2nnc(-c3ccncc3)s2)cc1	4	42*	-1	3	-1	18	8.9*
S=c1[nH]nc(-c2cc(-c3ccccc3)n[nH]2)n1/N=C/c1cccc2ccccc12	.	79*	5	1	.	78*	40*
CCOc1cc(C2C3=C(CC(C)(C)CC3=O)OC3=C2C(=O)CC(C)(C)C3)cc([N+](=O)[O-])c1O	-9	1	1	-1	1	.	.
Nc1[nH]c2cc([N+](=O)[O-])ccc2c1-c1ccccn1	-21	41*	4	-3	33	18	19*
CCC(C)c1ccc(OCC(=O)Nc2cccc(C(=O)Nc3ccc(C(=O)O)cc3)c2)cc1 (stereo unspecified)	-2	75*	-66	-59	-24	75*	39*
O=C(Nc1ccc(S(=O)(=O)Nc2nccs2)cc1)c1ccc(N2C(=O)c3ccccc3C2=O)cc1	-2	45*	-88	-36	-47	56*	24*
O=C(NNc1nc(N2CCOCC2)nc(N2CCOCC2)n1)c1ccccc1	3	1	4	-2	5	.	.
Cc1cccc(NC(=O)Cn2nnc(C(=O)Nc3ccc(F)c(Cl)c3)c2N)c1	-4	2	-17	-3	0	.	.
C/C(C/C(C)=C1/SC(=S)NC1=O)=C1\SC(=S)NC1=O	7	66*	-28	14	-11	50*	16*
OCCOCCn1c(C2CCCN2c2nc(-c3ccc(F)cc3)cs2)nc2cc(C(F)(F)F)ccc21 (stereo unspecified)	-2	11	-3	-16	-9	.	.
NNC(=O)c1cc(NS(=O)(=O)c2cccs2)cc(NS(=O)(=O)c2cccs2)c1	10	42*	-43	-31	-2	9	4.7*
CC1(C)CC(=O)C2=C(C1)c1c(ccc3ccccc13)NC2c1ccco1 (stereo unspecified)	3	5	1	1	-22	.	.
CC(C)(C)c1ccc(Oc2ccc(NC(=O)C3CC=CCC3C(=O)O)cc2)cc1 (stereo unspecified)	2	35*	7	-6	-7	45*	12*
O=C(CCN1C(=O)C2CCCCC2C1=O)Nc1cc(F)ccc1F (stereo unspecified)	-3	-3	2	4	1	.	.
O=C(Nc1sc2c(c1C(=O)O)CCCC2)c1ccc(Cl)cc1	3	69*	-5	16	-6	50*	14*
O=C(CSc1nc(=O)n(CCCN2CCOCC2)c2c1CCCC2)Nc1cccc([N+](=O)[O-])c1	1	4	7	-8	-3	.	.
